# Source: ChEMBL document CHEMBL4402600, “Discovery of a Dual Tubulin Polymerization and Cell Division Cycle 20 Homologue Inhibitor via Structural Modification on Apcin” (J Med Chem, 2020)
# pIC50, pKd: −log10 of the molar value. Active and inactive are the calls of the source. The rule behind the calls is not given here.
# What was measured:
# A-375 = test: Cytotoxicity in human A375 cells assessed as reduction in cell viability incubated for 48 hrs by MTT assay; format: functional, cell-based; details: A-375, 48 h
# Procedure, shortened: (§1)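 Cells grown at 37°C, 5% CO₂ (HepG2, OVCAR-3, Caov-3 in DMEM + 10% FBS; A549, HeLa, A375, MCF-7 in RPMI 1640 + 10% FBS). Seeded at 4-5×10³/well in triplicate, adhered overnight, exposed to 0.03–300 μM (DMSO <0.1%) for 48 h. MTT added for 4 h, formazan dissolved in DMSO, absorbance read. IC50 from dose–response curves, mean ± SD of at least three independent experiments.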
# A549 = test: Cytotoxicity in human A549 cells assessed as reduction in cell viability incubated for 48 hrs by MTT assay; format: functional, cell-based; details: A549, 48 h; procedure, shortened: as §1
# HepG2 [1] = test: Cytotoxicity in human HepG2 cells assessed as reduction in cell viability incubated for 48 hrs by MTT assay; format: functional, cell-based; details: HepG2, 48 h; procedure, shortened: as §1
# MCF7 = test: Cytotoxicity in human MCF7 cells assessed as reduction in cell viability incubated for 48 hrs by MTT assay; format: functional, cell-based; details: MCF7, 48 h; procedure, shortened: as §1
# [2] = molecular target: T1, Cell division cycle protein 20 homolog (Homo sapiens, UniProt Q12834); test: Binding affinity to CDC20 (unknown origin) by SPR analysis
# Procedure, shortened: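 Recombinant human Cdc20 (>95% pure) coupled by EDC/NHS to an acid-coupling chip; PBS pH 7.4 running buffer. Compounds injected as a gradient dilution series starting at 200 μM, 120-140 s association, 160 s dissociation. Steady-state values plotted against concentration; K_D from a one-to-one / single-site model.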
# Caov-3 cell line = test: Cytotoxicity in human Caov3 cells assessed as reduction in cell viability incubated for 48 hrs by MTT assay; format: functional, cell-based; details: Caov-3, 48 h; procedure, shortened: as §1
# OVCAR-3 = test: Cytotoxicity in human OVCAR3 cells assessed as reduction in cell viability incubated for 48 hrs by MTT assay; format: functional, cell-based; details: OVCAR-3, 48 h; procedure, shortened: as §1
# HeLa = test: Cytotoxicity in human HeLa cells assessed as reduction in cell viability incubated for 48 hrs by MTT assay; format: functional, cell-based; procedure, shortened: as §1
# HepG2 [3] = test: Induction of apoptosis in human HepG2 cells assessed as late apoptotic cells level at 100 uM incubated for 24 hrs by Annexin V-FITC/PI staining based flow cytometry (reference value: 5.12%); format: functional
# HepG2 [4] = test: Induction of apoptosis in human HepG2 cells assessed as viable cells level at 100 uM incubated for 24 hrs by Annexin V-FITC/PI staining based flow cytometry (reference value: 89.38%); format: functional
# [5] = molecular target: T1, Cell division cycle protein 20 homolog; test: Inhibition of CDC20 in human HepG2 cells assessed as increase in Aurora A protein degradation at 30 uM measured after 1 to 12 hrs by Western blot analysis; format: cell-based
# Procedure, shortened: (§2)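 Time course in HepG2: cyclin B1, Aurora A, Bim and cleaved PARP examined by Western blot at 1, 2, 4, 8 and 12 h after adding 30 μM compound; lysis in RIPA with inhibitors, 25 μg protein per lane, ECL detection.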
# [6] = molecular target: T1, Cell division cycle protein 20 homolog; test: Inhibition of CDC20 in human HepG2 cells assessed as increase in stability of Bim protein at 30 uM measured after 1 to 12 hrs by Western blot Analysis
# HepG2 [7] = test: Inhibition of mitotic exit in human HepG2 cells assessed as increase in nuclear phosphohistone H3 levels at 30 uM incubated for 48 hrs by immunofluorescence assay relative to control; format: functional; set-up: scale not given: the % may be the effect or the level left
# Procedure, shortened: (§3)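 HepG2 seeded at 4×10³/well, overnight adhesion, treated 48 h. Fixed 15 min in 4% formaldehyde, permeabilized with Triton X-100, BSA-blocked, anti-phospho-histone H3 (Ser10) at 4°C overnight, fluorescent anti-rabbit secondary, DAPI counterstain. Fluorescence read relative to DMSO control; PHH3-positive cells counted in random fields as % of total. At least two experiments.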
# HepG2 [8] = test: Inhibition of mitotic exit in human HepG2 cells assessed as increase in nuclear phosphohistone H3 levels incubated for 48 hrs by immunofluorescence assay; format: functional, cell-based; procedure, shortened: as §3
# HepG2 [9] = test: Induction of apoptosis in human HepG2 cells assessed as necrotic cells level at 100 uM incubated for 24 hrs by Annexin V-FITC/PI staining based flow cytometry (reference value: 1.48%); format: functional
# HepG2 [10] = test: Induction of apoptosis in human HepG2 cells assessed as increase in cleaved caspase-3 level at 3 to 30 uM incubated for 48 hrs by Western blot analysis; format: functional, cell-based
# Procedure, shortened: (§4)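 HepG2 cells treated 48 h. Lysates in RIPA buffer with protease/phosphatase inhibitors; 25 μg protein run on SDS-PAGE, transferred to PVDF, blocked in 5% milk/TBST, primary antibodies overnight at 4°C (caspase-3, cleaved caspase-3, cleaved PARP), HRP secondary 1 h at room temperature, ECL detection; densitometry quantified.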
# [11] = molecular target: T1, Cell division cycle protein 20 homolog; test: Inhibition of CDC20 in human HepG2 cells assessed as decrease in cyclin B degradation at 30 uM incubated for 48 hrs by Western blot Analysis; format: cell-based
# Procedure, shortened: (§5)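 HepG2 lysates in RIPA buffer with protease/phosphatase inhibitors; 25 μg protein by SDS-PAGE/PVDF, blocked in 5% milk/TBST, primary antibodies overnight at 4°C (Cyclin A2, Cyclin B1, Bim, Aurora A, Skp2), HRP secondary 1 h at room temperature, ECL; bands quantified by densitometry.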
# HepG2 [12] = test: Induction of apoptosis in human HepG2 cells assessed as increase in cleaved PARP level at 3 to 30 uM incubated for 48 hrs by Western blot analysis; format: functional, cell-based; procedure, shortened: as §4
# [13] = molecular target: Fizzy-related protein homolog (Homo sapiens) (UniProt Q9UM11); test: Inhibition of CDH1 in human HepG2 cells assessed as effect on Aurora A protein expression at 30 uM incubated for 48 hrs by Western blot Analysis; format: cell-based; procedure, shortened: as §5
# HepG2 [14] = test: Induction of apoptosis in human HepG2 cells assessed as early apoptotic cells level at 100 uM incubated for 24 hrs by Annexin V-FITC/PI staining based flow cytometry (reference value: 4.02%); format: functional
# [15] = molecular target: T1, Cell division cycle protein 20 homolog; test: Inhibition of CDC20 in human HepG2 cells assessed as increase in stability of cyclin B1 protein at 30 uM measured after 2 to 8 hrs by Western blot Analysis; format: cell-based; procedure, shortened: as §2
# [16] = molecular target: T1, Cell division cycle protein 20 homolog; test: Inhibition of CDC20 in human HepG2 cells assessed as increase in stability of Bim protein at 30 uM measured after 2 to 8 hrs by Western blot Analysis; format: cell-based; procedure, shortened: as §2
# HepG2 [17] = test: Inhibition of mitotic exit in human HepG2 cells assessed as increase in nuclear phosphohistone H3 levels at 3 to 30 uM incubated for 48 hrs by Western blot analysis relative to control; format: functional, cell-based
# [18] = molecular target: T1, Cell division cycle protein 20 homolog; test: Inhibition of CDC20 in human HepG2 cells assessed as increase in Bim protein levels at 30 uM incubated for 48 hrs by Western blot Analysis; format: cell-based; procedure, shortened: as §5
# [19] = molecular target: Fizzy-related protein homolog (Homo sapiens) (UniProt Q9UM11); test: Inhibition of CDH1 in human HepG2 cells assessed as effect on Skp2 protein expression at 30 uM incubated for 48 hrs by Western blot Analysis; format: cell-based; procedure, shortened: as §5
# T1 sequence (Q12834 whole entry): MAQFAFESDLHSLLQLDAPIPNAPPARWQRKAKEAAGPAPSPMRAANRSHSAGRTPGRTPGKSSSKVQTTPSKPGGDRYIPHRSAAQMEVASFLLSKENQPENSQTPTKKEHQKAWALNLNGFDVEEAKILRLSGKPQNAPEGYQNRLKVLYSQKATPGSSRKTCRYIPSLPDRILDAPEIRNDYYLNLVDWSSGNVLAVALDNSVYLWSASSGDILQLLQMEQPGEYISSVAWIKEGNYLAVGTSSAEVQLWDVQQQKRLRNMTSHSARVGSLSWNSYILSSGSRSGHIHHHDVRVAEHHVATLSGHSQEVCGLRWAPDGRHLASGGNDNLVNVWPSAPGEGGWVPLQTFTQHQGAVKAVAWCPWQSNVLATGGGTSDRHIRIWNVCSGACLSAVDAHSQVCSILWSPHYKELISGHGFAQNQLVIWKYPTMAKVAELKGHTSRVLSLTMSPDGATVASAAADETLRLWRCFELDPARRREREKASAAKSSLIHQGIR
# Fizzy-related protein homolog (Homo sapiens), sequence (Q9UM11 whole entry): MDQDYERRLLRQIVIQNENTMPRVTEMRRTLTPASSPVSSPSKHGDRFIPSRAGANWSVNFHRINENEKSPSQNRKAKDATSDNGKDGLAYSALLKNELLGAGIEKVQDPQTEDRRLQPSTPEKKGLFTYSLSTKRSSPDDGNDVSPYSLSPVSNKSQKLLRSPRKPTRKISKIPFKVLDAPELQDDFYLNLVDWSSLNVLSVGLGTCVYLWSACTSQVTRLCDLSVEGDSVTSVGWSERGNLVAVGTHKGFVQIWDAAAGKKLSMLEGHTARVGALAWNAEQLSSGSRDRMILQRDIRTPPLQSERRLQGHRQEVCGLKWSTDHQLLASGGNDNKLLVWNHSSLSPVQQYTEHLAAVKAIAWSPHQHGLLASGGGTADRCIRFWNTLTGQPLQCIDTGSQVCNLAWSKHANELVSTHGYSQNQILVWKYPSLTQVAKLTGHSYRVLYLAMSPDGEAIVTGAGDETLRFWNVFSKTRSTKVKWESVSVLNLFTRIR
pKd [2],SMILES,pIC50 (A-375),pIC50 (A549),pIC50 (HepG2 [1]),pIC50 (MCF7),pIC50 (Caov-3 cell line),pIC50 (OVCAR-3),pIC50 (HeLa),further results
3.79,Cc1ncc([N+](=O)[O-])n1CCOC(=O)NC(n1cnc2c(N)nc(F)nc21)C(Cl)(Cl)Cl (centres undefined),6.30,5.44,6.22,6.10,5.92,5.82,5.72,
4.31,Cc1ncc([N+](=O)[O-])n1CCOC(=O)NC(Nc1c(Cl)nc(N)nc1Cl)C(Cl)(Cl)Cl (centres undefined),4.47,4.25,4.59,3.80,3.96,,4.20,Activity (HepG2 [3]): 9.31%; Activity (HepG2 [4]): 64.34%; inhibition [5]: Active; inhibition [6]: inactive; Activity (HepG2 [7]): 6.9%; Activity (HepG2 [8]): Dose-dependent effect; Activity (HepG2 [9]): 1.08%; Activity (HepG2 [10]): Active; inhibition [11]: Active; Activity (HepG2 [12]): Active; inhibition [13]: inactive; Activity (HepG2 [14]): 25.27%; inhibition [15]: Active; inhibition [16]: Active; Activity (HepG2 [17]): Active; inhibition [18]: Active; inhibition [19]: inactive
,Cc1ncc([N+](=O)[O-])n1CCOC(=O)NC(n1cnc2c(Cl)nc(F)nc21)C(Cl)(Cl)Cl (centres undefined),3.92,< 3.52,4.26,4.21,< 3.52,< 3.52,< 3.52,
